Assay outcomes (PubChem BioAssay)
In the library only some 2.6% were active in any assay of this set; here they are far more common.
SKN-1 block – inhibitors of C. elegans SKN-1; C. elegans VP596 Pgst-4::GFP/RFP ratio, acrylamide-induced, 24 h; inhibition, % at 21.8 µM; 360,000 tested, 0.49% active; AID 624304;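 active = interference check ratio from 0.5 to 1.5 plus GFP to RFP signal ratio inhibition reaching or exceeding a fixed threshold, cut at about 30% in these data, passing the limit was not always enough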
Myeloid diff 2 – myeloid differentiation induction; ER-HoxA9 myeloid progenitors, lysozyme-GFP differentiation, flow cytometry; calls only at 10 µM; 360,000 tested, 1% active;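 active = normalized GFP-positive differentiation at or above the plate's own cutoff, the solvent-only control mean plus 3 SD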;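 also: cells exposed to compound for four days before flow analysis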
T cell modulator – T cell immune modulators affecting CD8 T cell-vesicle binding. 2C CD8+ T cell-vesicle binding, flow cytometry; hits give low values. response (vesicle binding), % at 7 µM. 330,000 tested, 0.068% active;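 active = response, share of CD8 T cells binding vesicles, and their 90th percentile fluorescence all below set limits, cut at about 80% in these data, passing the limit was not always enough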;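 also: values below 100% mean blocked vesicle binding to the CD8+ T cells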
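Assay system – 2C mouse CD8+ T cells · Also added – QL9-loaded Drosophila micro-vesicles · Timing – Cell–vesicle co-incubation 1.5 h at 37 °C, staining 20 min on ice · Signal – flow cytometry of vesicle-bound cells · Measure – percent CD8+ FL2 mean versus row control · Controls – Peptide-free naked vesicles (low) and QL9 vesicles with 0.7% DMSO vehicle (high)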
Rce1 inhib – yeast Ras-converting enzyme inhibition; AID 2563; calls only; yeast membranes, quenched prenylated peptide cleavage fluorescence; Q03530; 290,000 tested, 0.27% active;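 active = fall in fluorescence gain of 50% or more versus controls, with final raw signal at or below 3038400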
Rin1 Abl inh – human Rin1-Abl interaction inhibition; AID 588664; TR-FRET Rin1/Abl binding, biochemical; P00519+Q13671; 360,000 tested, 0.4% active; inhibition, % at 7.35 µM; in the data active = inhibition above about 5%, passing the limit was not always enough
GRK2 aptamer HTS – blocks RNA aptamer binding to human GRK2. P25098. bead flow cytometry, FAM-aptamer displacement from GRK2. inhibition of aptamer binding, % at 10 µM. 330,000 tested, 0.59% active;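 active = inhibition of aptamer binding above 40%, roughly 3 SD of noise, on plates passing a quality check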;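 also: median bead fluorescence of bound FAM aptamer so fluorescent compounds give negative values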
Target sequence (P25098 whole entry, looked up): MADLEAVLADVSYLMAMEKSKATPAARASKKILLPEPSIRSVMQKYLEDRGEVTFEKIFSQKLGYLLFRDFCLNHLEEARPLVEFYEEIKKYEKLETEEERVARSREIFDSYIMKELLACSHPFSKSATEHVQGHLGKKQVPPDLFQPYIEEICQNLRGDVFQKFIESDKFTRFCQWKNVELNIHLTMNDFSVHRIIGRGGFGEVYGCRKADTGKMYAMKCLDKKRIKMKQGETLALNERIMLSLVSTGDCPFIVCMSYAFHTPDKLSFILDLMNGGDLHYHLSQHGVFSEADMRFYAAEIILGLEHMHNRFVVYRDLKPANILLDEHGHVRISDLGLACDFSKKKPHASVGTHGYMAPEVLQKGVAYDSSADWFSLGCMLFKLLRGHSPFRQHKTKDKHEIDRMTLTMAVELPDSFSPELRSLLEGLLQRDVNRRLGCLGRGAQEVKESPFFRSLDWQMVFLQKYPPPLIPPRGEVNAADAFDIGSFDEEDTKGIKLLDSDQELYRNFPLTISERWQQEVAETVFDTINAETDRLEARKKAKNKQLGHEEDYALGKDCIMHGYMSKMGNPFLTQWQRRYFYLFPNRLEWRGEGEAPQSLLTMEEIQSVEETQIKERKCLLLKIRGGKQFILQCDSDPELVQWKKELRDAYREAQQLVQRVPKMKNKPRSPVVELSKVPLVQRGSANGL
GRK2 CP1 – confirmation of human GRK2 inhibitors displacing RNA aptamer. shares compounds with GRK2 aptamer HTS. bead-bound GRK2, FAM-aptamer displacement, flow cytometry. aptamer displacement, % at 10 µM. 2,000 tested, 4% active;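 active = aptamer displacement above 40%, near three times the noise of non-fluorescent compounds, on plates passing quality checks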;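 also: negative values mostly reflect intrinsic compound fluorescence rather than true enhancement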
FAM quench CP1 – quenches fluorescent RNA aptamer, GRK2 hit artifact; shares compounds with GRK2 aptamer HTS; Carboxyfluorescein RNA aptamer on beads, flow cytometry quenching; hits give low values; 2,000 tested, under 10 active; fluorescence response (% of DMSO), % at 10 µM;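 active = compounds that quench the bead-bound fluorescent RNA probe, cutting fluorescence to under half of the solvent control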;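 also: counterscreen run without GRK2 so only probe quenching by compound is measured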
GRK2 CP2 – confirmation of human GRK2 inhibitors binding RNA aptamer site. shares compounds with GRK2 aptamer HTS. bead-bound GRK2, FAM-aptamer displacement, flow cytometry. inhibition of aptamer binding, % at 10 µM. 360 tested, under 10 active;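 active = inhibition of aptamer binding above 40%, about triple the noise seen with nonglowing compounds, on plates passing quality control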;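 also: negative values mostly come from compounds that fluoresce themselves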
FAM quench SP – quenches fluorescent RNA aptamer, GRK2 hit artifact; shares compounds with GRK2 aptamer HTS; carboxyfluorescein RNA aptamer beads, flow cytometry quenching; hits give low values; fluorescence response vs DMSO, % at 10 µM; 360 tested, under 10 active; AID 588494;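 active = response vs DMSO under 50%, meaning signal dropped by over half, treated as fluorescence quencher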;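 also: labelled aptamer on streptavidin beads without GRK2 as a quench counter-screen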
Hits are given with their value.

Results for CNC(=O)NC(=O)COC(=O)c1n[nH]c2ccccc12 ?
SKN-1 block: inactive; Myeloid diff 2: inactive; T cell modulator: inactive; Rin1 Abl inh: inactive; GRK2 aptamer HTS: 45; GRK2 CP1: inactive; FAM quench CP1: inactive

How did Cc1cc(C)cc(NC(=O)COC(=O)c2ccc3c(c2)OCCO3)c1 do in these assays?
SKN-1 block: inactive; Myeloid diff 2: inactive; T cell modulator: inactive; Rin1 Abl inh: inactive; GRK2 aptamer HTS: 100; GRK2 CP1: inactive; FAM quench CP1: inactive

What do the screens show for `CSc1ccc(C(O)c2ncc(-c3cccc(OCc4ccccc4)c3)[nH]2)cc1` (centres undefined)?
SKN-1 block: inactive; Myeloid diff 2: inactive; Rin1 Abl inh: inactive

Results for Cc1cccc(Oc2cc([N+](=O)[O-])cc3c2C(=O)Nc2ccccc2O3)c1 ?
SKN-1 block: inactive; Myeloid diff 2: inactive; T cell modulator: inactive; Rce1 inhib: inactive; Rin1 Abl inh: inactive; GRK2 aptamer HTS: inactive

Results for CCOC(=O)c1ccc(-c2ccc(N3C(c4ccsc4)=Cc4ccc(F)cc4C3c3c[nH]c4ccc(C#N)cc34)cc2)cc1F (centres undefined) ?
SKN-1 block: inactive; Myeloid diff 2: inactive

Results for O=c1c2ccccc2c(=O)n(-c2ccccc2)n1CCCCBr ?
SKN-1 block: inactive; Myeloid diff 2: inactive; T cell modulator: inactive; Rce1 inhib: inactive; Rin1 Abl inh: inactive; GRK2 aptamer HTS: inactive

Results for COc1ccc(Cl)cc1S(=O)(=O)NCc1cccs1 ?
SKN-1 block: inactive; Myeloid diff 2: inactive; T cell modulator: inactive; Rce1 inhib: inactive; Rin1 Abl inh: inactive; GRK2 aptamer HTS: 51; GRK2 CP1: inactive; FAM quench CP1: inactive

Results for COC(=O)C1CC(c2c(OC)cc(OC)cc2OC)=NO1 (centres undefined) ?
SKN-1 block: inactive; Myeloid diff 2: inactive; T cell modulator: inactive; Rce1 inhib: inactive; Rin1 Abl inh: inactive; GRK2 aptamer HTS: inactive; GRK2 CP2: inactive; FAM quench SP: inactive

What do the screens show for `CCC1Oc2ccccc2N(CC(=O)NCCCN2CCCCC2C)C1=O` (centres undefined)?
SKN-1 block: inactive; Myeloid diff 2: inactive; T cell modulator: inactive; Rce1 inhib: inactive; Rin1 Abl inh: inactive; GRK2 aptamer HTS: 61.0; GRK2 CP1: inactive; FAM quench CP1: inactive

What do the screens show for `CC1=C(/C=C/C(C)=C/C=C/C(C)=C/CO)C(C)(C)CCC1`?
SKN-1 block: inactive; Myeloid diff 2: inactive; T cell modulator: inactive; Rce1 inhib: inactive; Rin1 Abl inh: inactive; GRK2 aptamer HTS: 86.0; GRK2 CP1: inactive; FAM quench CP1: inactive

Results for CN1C(=O)N(CC(=O)N2CCN(S(=O)(=O)c3ccc(Cl)s3)CC2)C(=O)C12CCCCC2 ?
SKN-1 block: inactive; Myeloid diff 2: inactive; T cell modulator: inactive; Rin1 Abl inh: inactive; GRK2 aptamer HTS: inactive

How did CC(C)(C)n1nnnc1C1c2ccccc2C(=O)N1CCc1c[nH]c2ccccc12 (centres undefined) do in these assays?
SKN-1 block: inactive; Myeloid diff 2: inactive

Results for O=C(NCc1ccccc1CN1CCCC1)C1CCN(C(=O)c2ccc(F)cc2)CC1 ?
SKN-1 block: inactive; Myeloid diff 2: inactive; T cell modulator: inactive; Rin1 Abl inh: inactive; GRK2 aptamer HTS: 69; GRK2 CP1: inactive; FAM quench CP1: inactive

Results for Cc1nnc(SCc2cccc3ccccc23)n(N)c1=O ?
SKN-1 block: inactive; Myeloid diff 2: inactive; T cell modulator: inactive; Rce1 inhib: inactive; Rin1 Abl inh: inactive; GRK2 aptamer HTS: inactive

How did Clc1ccc(-c2nnc(SCc3nc(-c4ccccc4)no3)o2)cc1 do in these assays?
SKN-1 block: inactive; Myeloid diff 2: inactive; T cell modulator: inactive; Rce1 inhib: inactive; Rin1 Abl inh: inactive; GRK2 aptamer HTS: inactive

What do the screens show for `COc1ccc(Cl)cc1-c1nc(SCC(=O)NC(C)C)n[nH]1`?
SKN-1 block: inactive; Myeloid diff 2: inactive; T cell modulator: inactive; Rce1 inhib: inactive; Rin1 Abl inh: inactive; GRK2 aptamer HTS: 46; GRK2 CP1: inactive; FAM quench CP1: inactive

Results for O=S(=O)(CCN1CCOCC1)c1ccc(Oc2ccc(S(=O)(=O)CCN3CCOCC3)cc2)cc1 ?
SKN-1 block: inactive; Myeloid diff 2: inactive; T cell modulator: inactive; Rce1 inhib: inactive; Rin1 Abl inh: inactive; GRK2 aptamer HTS: inactive

What do the screens show for `O=C1NC[C@@H](Cc2ccc(O)cc2)N(CCc2cc(C(F)(F)F)cc(C(F)(F)F)c2)C1=O`?
SKN-1 block: inactive; Myeloid diff 2: inactive

Results for CCC(C(=O)NCC1CCCO1)N(Cc1ccc(F)cc1)C(=O)CNS(=O)(=O)c1ccccc1 (centres undefined) ?
SKN-1 block: inactive; Myeloid diff 2: inactive; T cell modulator: inactive; Rce1 inhib: inactive; Rin1 Abl inh: inactive; GRK2 aptamer HTS: 78.0; GRK2 CP1: inactive; FAM quench CP1: inactive

Results for O=[N+]([O-])c1cccc(COc2ccccc2CN2CCOCC2)c1 ?
SKN-1 block: inactive; Myeloid diff 2: inactive; Rin1 Abl inh: inactive

How did O=C/C=C/c1coc2ccc3ccccc3c2c1=O do in these assays?
T cell modulator: inactive; Rce1 inhib: inactive; GRK2 aptamer HTS: inactive

Results for CC[n+]1ccc(C[n+]2ccccc2)c2ccccc21 ?
SKN-1 block: inactive; Myeloid diff 2: inactive; T cell modulator: inactive; Rin1 Abl inh: inactive; GRK2 aptamer HTS: 54.0; GRK2 CP1: inactive; FAM quench CP1: inactive

How did COc1ccc(C2/C(=C(/O)c3cnn(-c4ccccc4)c3C)C(=O)C(=O)N2CCN(C)C)cc1OC (centres undefined) do in these assays?
SKN-1 block: inactive; Myeloid diff 2: inactive; Rin1 Abl inh: inactive

How did COCCCNCCCOc1ccc(C(C)(C)c2ccccc2)cc1 do in these assays?
SKN-1 block: inactive; Myeloid diff 2: inactive; T cell modulator: inactive; Rce1 inhib: inactive; Rin1 Abl inh: inactive; GRK2 aptamer HTS: inactive

How did O=C(CCS(=O)(=O)c1ccccc1)Nc1nnc(C(F)(F)F)s1 do in these assays?
SKN-1 block: inactive; Myeloid diff 2: inactive; T cell modulator: inactive; Rce1 inhib: inactive; Rin1 Abl inh: inactive; GRK2 aptamer HTS: inactive; GRK2 CP1: inactive; FAM quench CP1: inactive
